This is an account of results in ChEMBL document CHEMBL1131143, “Predictive models for GABAA/benzodiazepine receptor subtypes: studies of quantitative structure-activity relationships for imidazobenzodiazepines at five recombinant GABAA/benzodiazepine receptor subtypes [alphaxbeta3gamma2 (x = 1-3, 5, and 6)] via comparative molecular field analysis” (J Med Chem, 1998).

The Ki is a dissociation constant, usually derived from enzyme kinetics or from competition with a known ligand. A low value points to tighter binding.

Holding throughout (format): protein-complex assay
The target in assay [1] is GABA-A receptor; alpha-6/beta-3/gamma-2 (Homo sapiens, UniProt P18507+P28472+Q16445). The experiment in a line: Binding affinity against Gamma-aminobutyric acid A receptor alpha-6-beta-3-gamma-2. The method, boiled down: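 Cells scraped into PBS, spun at 3000g, resuspended in 10 mM KH₂PO₄/100 mM KCl pH 7.4. Nonspecific binding with 10⁻⁵ M diazepam; 1 h to equilibrium at 4 °C; filtration, ice-cold buffer wash, scintillation counting.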

The target in assay [2] is T1, GABA-A receptor; alpha-5/beta-3/gamma-2 (Homo sapiens, UniProt P18507+P28472+P31644).
T1 sequence (P18507 whole entry): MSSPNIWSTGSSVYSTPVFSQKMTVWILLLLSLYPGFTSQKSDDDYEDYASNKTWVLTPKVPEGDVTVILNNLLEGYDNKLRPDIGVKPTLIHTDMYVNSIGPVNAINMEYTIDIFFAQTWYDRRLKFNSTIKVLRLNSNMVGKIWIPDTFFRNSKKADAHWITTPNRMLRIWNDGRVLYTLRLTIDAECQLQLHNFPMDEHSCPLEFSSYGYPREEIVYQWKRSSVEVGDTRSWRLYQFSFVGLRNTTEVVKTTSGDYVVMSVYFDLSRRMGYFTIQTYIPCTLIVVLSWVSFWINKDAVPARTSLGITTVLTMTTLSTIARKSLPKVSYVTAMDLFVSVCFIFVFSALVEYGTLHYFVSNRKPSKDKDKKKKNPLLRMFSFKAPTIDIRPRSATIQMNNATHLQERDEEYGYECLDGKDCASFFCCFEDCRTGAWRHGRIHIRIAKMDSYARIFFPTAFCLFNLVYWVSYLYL
T1 sequence (P28472 whole entry): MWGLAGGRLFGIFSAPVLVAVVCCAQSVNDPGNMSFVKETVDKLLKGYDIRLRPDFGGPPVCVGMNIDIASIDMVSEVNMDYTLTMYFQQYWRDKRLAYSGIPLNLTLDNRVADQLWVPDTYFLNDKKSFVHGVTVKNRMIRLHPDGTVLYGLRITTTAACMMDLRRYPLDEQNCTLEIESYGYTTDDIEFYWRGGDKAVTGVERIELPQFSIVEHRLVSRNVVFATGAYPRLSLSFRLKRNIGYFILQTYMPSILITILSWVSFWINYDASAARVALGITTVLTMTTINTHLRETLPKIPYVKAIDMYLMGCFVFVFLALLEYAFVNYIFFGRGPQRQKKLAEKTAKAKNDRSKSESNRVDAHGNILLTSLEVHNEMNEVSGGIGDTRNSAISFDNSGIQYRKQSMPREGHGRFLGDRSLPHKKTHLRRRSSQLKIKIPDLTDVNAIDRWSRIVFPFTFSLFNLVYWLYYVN
T1 sequence (P31644 whole entry): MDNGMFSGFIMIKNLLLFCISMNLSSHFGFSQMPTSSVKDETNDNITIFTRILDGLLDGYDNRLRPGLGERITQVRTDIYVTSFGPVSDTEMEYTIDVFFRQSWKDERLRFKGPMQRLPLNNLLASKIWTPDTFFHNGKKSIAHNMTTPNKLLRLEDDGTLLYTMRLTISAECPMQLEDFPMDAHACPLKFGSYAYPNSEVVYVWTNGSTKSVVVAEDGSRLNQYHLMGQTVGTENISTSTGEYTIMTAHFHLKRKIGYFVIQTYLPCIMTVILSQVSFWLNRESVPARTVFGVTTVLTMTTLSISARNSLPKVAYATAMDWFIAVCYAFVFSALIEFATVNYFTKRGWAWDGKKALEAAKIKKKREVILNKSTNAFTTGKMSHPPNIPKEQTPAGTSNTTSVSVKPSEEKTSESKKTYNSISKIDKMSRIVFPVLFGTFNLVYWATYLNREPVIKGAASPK
The experiment in a line: Binding affinity for Gamma-aminobutyric acid A receptor alpha-5-beta-3-gamma-2.

In assay [3] the target is T2, GABA-A receptor; alpha-1/beta-3/gamma-2 (Homo sapiens, UniProt P14867+P18507+P28472).
T2 sequence (P14867 whole entry): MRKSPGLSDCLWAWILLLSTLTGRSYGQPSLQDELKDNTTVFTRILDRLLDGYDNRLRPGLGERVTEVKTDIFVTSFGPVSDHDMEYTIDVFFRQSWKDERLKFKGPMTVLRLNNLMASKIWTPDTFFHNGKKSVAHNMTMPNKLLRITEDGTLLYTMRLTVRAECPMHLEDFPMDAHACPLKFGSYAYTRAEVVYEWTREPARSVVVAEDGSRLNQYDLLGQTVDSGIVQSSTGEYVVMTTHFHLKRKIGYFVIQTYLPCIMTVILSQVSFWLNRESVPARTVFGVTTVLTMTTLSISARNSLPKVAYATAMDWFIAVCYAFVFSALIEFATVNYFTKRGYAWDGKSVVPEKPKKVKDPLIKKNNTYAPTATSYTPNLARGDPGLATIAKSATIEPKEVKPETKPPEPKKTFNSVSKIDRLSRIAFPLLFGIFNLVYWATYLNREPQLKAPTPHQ
T2 sequence (P18507 whole entry): T1 sequence (P18507 whole entry)
T2 sequence (P28472 whole entry): T1 sequence (P28472 whole entry)
Briefly: Binding affinity against alpha-1-beta-3-gamma-2 GABAA/BzR receptor subtype.

Assay [4] addresses GABA-A receptor; alpha-1/beta-3/gamma-2 (Homo sapiens) (UniProt P14867+P18507+P28472). Briefly: It is the ratio of Ki value for alpha-1-beta-3-gamma-2 to that of alpha-5-beta-3-gamma-2.
Assay [5] concerns the target T3, GABA-A receptor; alpha-3/beta-3/gamma-2 (Homo sapiens, UniProt P18507+P28472+P34903).
T3 sequence (P18507 whole entry): T1 sequence (P18507 whole entry)
T3 sequence (P28472 whole entry): T1 sequence (P28472 whole entry)
T3 sequence (P34903 whole entry): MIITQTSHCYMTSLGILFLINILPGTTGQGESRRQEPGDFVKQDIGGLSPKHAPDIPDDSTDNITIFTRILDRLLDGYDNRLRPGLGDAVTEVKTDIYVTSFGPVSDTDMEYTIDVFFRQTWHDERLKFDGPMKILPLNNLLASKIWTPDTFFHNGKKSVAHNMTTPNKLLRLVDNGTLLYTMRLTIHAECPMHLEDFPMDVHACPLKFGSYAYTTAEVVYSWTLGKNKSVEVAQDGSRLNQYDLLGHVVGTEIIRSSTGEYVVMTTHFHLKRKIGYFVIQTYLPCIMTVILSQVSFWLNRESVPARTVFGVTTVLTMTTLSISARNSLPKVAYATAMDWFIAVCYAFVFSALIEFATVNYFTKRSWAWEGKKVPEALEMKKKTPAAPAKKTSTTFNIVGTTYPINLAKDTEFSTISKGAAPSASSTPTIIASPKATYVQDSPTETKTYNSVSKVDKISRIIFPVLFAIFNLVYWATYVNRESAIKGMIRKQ
The experiment in a line: Binding affinity against alpha-3-beta-3-gamma-2 GABAA/BzR receptor subtype.

For assay [6], the target named is T4, GABA-A receptor; alpha-2/beta-3/gamma-2 (Homo sapiens, UniProt P18507+P28472+P47869).
T4 sequence (P18507 whole entry): T1 sequence (P18507 whole entry)
T4 sequence (P28472 whole entry): T1 sequence (P28472 whole entry)
T4 sequence (P47869 whole entry): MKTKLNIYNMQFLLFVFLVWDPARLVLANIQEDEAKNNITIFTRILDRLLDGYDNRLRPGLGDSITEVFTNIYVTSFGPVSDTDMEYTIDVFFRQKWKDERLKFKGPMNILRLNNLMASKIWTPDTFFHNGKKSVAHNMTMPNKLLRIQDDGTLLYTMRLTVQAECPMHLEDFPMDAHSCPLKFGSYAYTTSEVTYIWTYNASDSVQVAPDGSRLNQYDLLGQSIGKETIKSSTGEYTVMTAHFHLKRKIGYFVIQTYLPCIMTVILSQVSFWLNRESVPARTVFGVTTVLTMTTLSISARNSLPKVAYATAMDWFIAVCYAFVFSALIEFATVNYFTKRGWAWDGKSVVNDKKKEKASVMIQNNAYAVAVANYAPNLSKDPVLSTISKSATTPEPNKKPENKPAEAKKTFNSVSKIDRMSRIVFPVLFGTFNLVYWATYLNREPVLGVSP
The experiment in a line: Binding affinity tested against alpha-2-beta-3-gamma-2 GABAA/BzR receptor subtype.

Structures are written as SMILES.

GABA-A receptor; alpha-6/beta-3/gamma-2, sequence (Q16445 whole entry, one chain of several): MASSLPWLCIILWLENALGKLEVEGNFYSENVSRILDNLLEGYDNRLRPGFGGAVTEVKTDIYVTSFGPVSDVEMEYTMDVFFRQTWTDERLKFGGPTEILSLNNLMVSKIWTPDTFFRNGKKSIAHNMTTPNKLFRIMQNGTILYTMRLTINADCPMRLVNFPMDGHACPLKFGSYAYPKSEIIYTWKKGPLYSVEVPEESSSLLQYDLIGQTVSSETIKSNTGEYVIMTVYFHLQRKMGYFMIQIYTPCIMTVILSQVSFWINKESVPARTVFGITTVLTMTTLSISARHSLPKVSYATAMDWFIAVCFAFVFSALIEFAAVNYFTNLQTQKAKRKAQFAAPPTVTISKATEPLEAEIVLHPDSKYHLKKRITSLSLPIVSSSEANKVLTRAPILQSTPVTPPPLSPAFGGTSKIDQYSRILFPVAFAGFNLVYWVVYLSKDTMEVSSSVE

As to `C#Cc1ccc2c(c1)C(=O)N1CC[C@H]1c1c(-c3nc(C(C)C)no3)ncn1-2`, the Ki was 267 nM in assay [1]; 8.5 nM in assay [2]; 156 nM in assay [3]; 122 nM in assay [5]; 88 nM in assay [6]. Further, the Ratio in assay [4] came to 18.
For the molecule `CCOC(=O)c1ncn2c1[C@H]1CCCN1C(=O)c1cc(Br)ccc1-2`, the Ki in assay [1], in assay [2], in assay [3], in assay [5] and in assay [6] was > 1000 nM throughout.
Turning to `CCCCC(=O)c1ncn2c1CN(C)C(=O)c1cc(Cl)ccc1-2`, the Ki in assay [1] amounted to 2930 nM; in assay [2], 166 nM; in assay [3], 1580 nM; in assay [5], 2740 nM; in assay [6], 2860 nM. Further, the Ratio in assay [4] is 9.6.
Regarding `C#Cc1ccc2c(c1)C(=O)N1CC[C@H]1c1c(-c3nc(CC)no3)ncn1-2`, the Ki is 361 nM in assay [1]; 12.7 nM in assay [2]; 220 nM in assay [3]; 184 nM in assay [5]; 150 nM in assay [6]. Moreover, the Ratio in assay [4] worked out at 17.
For `C#Cc1ccc2c(c1)C(=O)N1CCC[C@H]1c1c(-c3nc(C(C)C)no3)ncn1-2`, the Ki in assay [1] was found to be 333 nM; in assay [2], 4.8 nM; in assay [3], 73 nM; in assay [5] it was 97 nM; in assay [6], 85 nM. The Ratio in assay [4] came to 15.
For the molecule `CN1Cc2c(C(=O)OC(C)(C)C)ncn2-c2ccc(Br)cc2C1=O`, the Ki in assay [1] stood at 9.4 nM; in assay [2] it was 0.47 nM; in assay [3], 11.4 nM; in assay [5] it was 9.2 nM; in assay [6] it was 10.7 nM. For the same molecule, the Ratio in assay [4] worked out at 24.3.
Take `C#Cc1ccc2c(c1)C(=O)N(C)Cc1c(C(=O)OCC)ncn1-2`: the Ki in assay [1] came out at 28.8 nM; in assay [2] it was 0.49 nM; in assay [3], 28.4 nM; in assay [5], 25.8 nM; in assay [6], 21.4 nM. In assay [4], the Ratio is 58.
For `CN1Cc2c(CO)ncn2-c2ccc(Cl)cc2C1=O`, the Ki in assay [1], in assay [2], in assay [3], in assay [5] and in assay [6] was > 300 nM each time.
`CCOC(=O)c1ncn2c1CN(C)C(=O)c1cc(C#CC[Si](C)(C)C)ccc1-2`: the Ki in assay [1], in assay [2], in assay [3], in assay [5] and in assay [6] was > 300 nM throughout.
Consider `CN1Cc2c(C(=O)OC(C)(C)C)ncn2-c2ccc(N3CCCC3)cc2C1=O`, for which the Ki in assay [1] amounted to 325 nM; in assay [2], 9.25 nM; in assay [3] it was 5.8 nM; in assay [5], 169 nM. Besides, in assay [4], the Ratio was found to be 0.63.
Take `CCOC(=O)c1ncn2c1CN(C)C(=O)c1cc(C#C[Si](C)(C)C)ccc1-2`: the Ki in assay [1] turned out to be 114 nM; in assay [2], 5 nM; in assay [5] it was 198 nM; in assay [6] it was 142 nM. The Ratio in assay [4] amounted to 24.2.
For `C=Cc1ccc2c(c1)C(=O)N(C)Cc1c(C(=O)OCC)ncn1-2`, the Ki amounted to 0.4 nM in assay [2], 8.3 nM in assay [3], 6.9 nM in assay [5] and 10.2 nM in assay [6]. For the same molecule, the Ratio in assay [4] was 20.8.
`COc1ccc2c(c1)C(=O)N(C)Cc1c(C(=O)OC(C)(C)C)ncn1-2`: the inhibition constant Ki in assay [1] is 8.28 nM; in assay [2] it was 0.293 nM; in assay [3], 6.74 nM; in assay [5], 7.42 nM. Also, in assay [4], the Ratio is 23.
The corresponding values for `CN1Cc2c(C(=O)OC(C)(C)C)ncn2-c2ccc(N=[N+]=[N-])cc2C1=O` are 5.25 nM, 0.3 nM, 7.25 nM, 5.66 nM and 24.3.
Regarding `CCOC(=O)c1ncn2c1[C@H]1CCCN1C(=O)c1cc(C#C[Si](C)(C)C)ccc1-2`, the Ki in assay [1], in assay [2], in assay [3], in assay [5] and in assay [6] was > 1000 nM each time.
The molecule `CCOC(=O)c1ncn2c1CN(C)C(=O)c1cc(N=[N+]=[N-])ccc1-2` [Ro-154513] gave an inhibitory constant (Ki) in assay [2] of 0.27 nM.
As to `CN1Cc2c(C(=O)OC(C)(C)C)ncn2-c2ccc(O)cc2C1=O`, the inhibition constant Ki in assay [1] amounted to 6.89 nM; in assay [2], 0.14 nM; in assay [3], 1.5 nM; in assay [5], 0.53 nM. Besides, the Ratio in assay [4] stood at 10.7.
Regarding `CCOC(=O)c1ncn2c1CN(C)C(=O)c1cc(Cl)ccc1-2` [Ro-151310], in assay [4], the Ratio worked out at 8.
As for `C#Cc1ccc2c(c1)C(=O)N1CC[C@H]1c1c(-c3nc(C)no3)ncn1-2`, the Ki in assay [1] turned out to be 266 nM; in assay [2], 7.2 nM; in assay [5], 91 nM; in assay [6], 56 nM.
With `C#Cc1ccc2c(c1)C(=O)N1CCC[C@@H]1c1c(-c3nc(C)no3)ncn1-2`, the Ki in assay [1] was > 1000 nM; in assay [2], 157 nM; in assay [3] it was > 1000 nM; in assay [5] it was > 1000 nM; in assay [6], > 1000 nM.
